Assay results published in PubChem BioAssay AID623987 (Broad Institute, 2012).
pIC50: −log10 of the molar value. Active and inactive are the calls of the source.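 The calls were made as follows: active = compounds lowering cell ATP light, with fitted IC50 at most twice the top tested dose; inconclusive = flat curve losing 30 to 70% signal, or poor fit; inactive = the rest.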

Key:
[1] = mammalian cell viability loss in HeLa – CellTiter-Glo luminescence, dry powder, set 3, cytotoxicity control for pyoverdine/PvdQ inhibitor project, dose response (AID 623987); settings: HeLa viability, CellTiter-Glo ATP luminescence; at 120 µM (top of the series)
Method in brief: (§1)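 Test system: HeLa cells; Amount: 2,500 cells/well; Buffer or medium: phenol red-free DMEM, 10% FBS; Compound dosing: 3-fold series, 10 mM stock top; Incubation: 24 h pre-growth at 37 °C, 48 h exposure; Signal: CellTiter-Glo luminescence measuring cellular ATP.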

[2] = test system: HeLa viability, CellTiter-Glo ATP luminescence; test: as above
Method in brief: as §1

Row | SMILES | activity change, negative = toxicity [1] | IC50 [2] | pIC50 [2]
1 | COCCC(C#N)c1ccc(F)cc1 (stereo not given) | 4.64% (inactive) | – | –
2 | N#CC(c1ccc(Cl)cc1)c1ccccn1 (stereo not given) | 0.002% (inactive) | – | –
3 | Clc1ccc(C(c2cccc(Cl)n2)c2nn[nH]n2)cc1 (stereo not given) | 1.4% (inactive) | – | –
4 | CCCCC(C#N)c1ccc(Cl)cn1 (stereo not given) | 13.2% (inactive) | – | –
5 | CCCCC(C#N)c1ccc(Cl)cc1 (stereo not given) | 7.6% (inactive) | – | –
6 | CN(C)CCCC(C#N)c1ccc(F)cc1 (stereo not given) | – | > 240 µM (inactive) | –
7 | CCCCC(C#N)c1ccc(F)cc1 (stereo not given) | -1.79% (inactive) | – | –
8 | CCCCC(C#N)c1ccccn1 (stereo not given) | – | > 240 µM (inactive) | –
9 | N#CC(c1ccc(Cl)cc1)N1CCCC1 (stereo not given) | 24% (inactive) | – | –
10 | CN(C)CCCC(C#N)c1ccc(Cl)cc1 (stereo not given) | 6.74% (inactive) | – | –
11 | CCCCC(C#N)c1ccc(F)cn1 (stereo not given) | 1.98% (inactive) | – | –
12 | COCCNC(C#N)c1ccc(Cl)cc1 (stereo not given) | -1.45% (inactive) | – | –
13 | COCCOCCC(C#N)c1ccc(Cl)cc1 (stereo not given) | – | > 240 µM (inactive) | –
14 | COCCC(C#N)c1ccc(Cl)cc1 (stereo not given) | – | – | 4.03
15 | N#CC(c1ccc(Cl)cc1)c1ncccc1Cl (stereo not given) | – | > 240 µM (inactive) | –
16 | CCCCC(c1ccc(Cl)cc1)c1nn[nH]n1 (stereo not given) | 9.15% (inactive) | – | –
17 | COCCOCCC(C#N)c1ccc(F)cc1 (stereo not given) | 5.01% (inactive) | – | –
18 | N#CC(c1ccc(F)cc1)c1cccc(Cl)n1 (stereo not given) | – | > 240 µM (inactive) | –
19 | N#CC(c1ccc(C(F)(F)F)c(Cl)n1)c1ccccc1OC(F)(F)F (stereo not given) | – | > 240 µM (inactive) | –
20 | N#CC(c1ccc(F)cc1)c1cccc(C(F)(F)F)n1 (stereo not given) | 5.55% (inactive) | – | –
21 | N#CC1c2ccc(Cl)cc2CCc2cccnc21 (stereo not given) | – | > 240 µM (inactive) | –
22 | N#CC(c1ccc(Cl)cc1)c1cccc(Cl)n1 (stereo not given) | 3.78% (inactive) | – | –
23 | N#Cc1cccc(C(C#N)c2ccc(F)cc2)n1 (stereo not given) | -2.4% (inactive) | – | –
24 | N#CC(c1cccc(C(F)(F)F)n1)c1ccc(Cl)cc1F (stereo not given) | – | > 240 µM (inactive) | –
25 | N#CC(c1ccc(Cl)cc1)c1cccc(C(F)(F)F)n1 (stereo not given) | 4.48% (inactive) | – | –
